Experimental findings from ChEMBL document CHEMBL2176894, “Cyanobacterial peptides as a prototype for the design of potent β-secretase inhibitors and the development of selective chemical probes for other aspartic proteases” (J Med Chem, 2012) are described below.

Calls of active or inactive are those of the source. No cut-off for these calls is given here. Starred links: 1 amine or outer side, 2 acyl side, 3 side chain; linkers in the order of their positions; H or OH if unused. Non-standard residues stand in square brackets, D forms with d. Residues, ends and D or L forms follow the SMILES beside them. Ahppa(3S,4S) = O=C(C[C@H](O)[C@H](Cc1ccccc1)N[*:1])[*:2]; dNMeF = CN[C@H](Cc1ccccc1)C(=O)O; NMeQ = CN[C@@H](CCC(N)=O)C(=O)O; Lac = C[C@H](O)C(=O)O

The test system of one data set is Nucleic Acid. Briefly: Ratio of drug level in CF1 mouse brain to IC50 for inhibition of BACE1-mediated Abeta40/Abeta42 production in CHO 2B7 cells expressing wild type APP695. The format is cell-based. In a few lines:
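CF-1 mice (8 weeks, 25−35 g) received 30 mg/kg i.p. in 5% DMSO/15% Solutol HS 15/10% EtOH/65% water and were killed 3 h post-dose. Cerebellum and cortex were homogenized in acetonitrile (1:10 w:v) with internal standard and quantified by HPLC-MS (MRM, negative ion). The cellular reference was CHO 2B7 (APP695 wt): 16 h treatment, 1% DMSO, secreted Aβ40/Aβ42 sandwich ELISA.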

Another data set has as its system Brain. Nature of the data set: Drug concentration in CF1 mouse brain at 30 mg/kg, ip measured 3 hrs post dose by HPLC-MS method relative to compound plasma concentration. The format is ADME, organism-based. Also on record: dose 30 mg/kg, route intraperitoneal. The method, boiled down:
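CF-1 mice, 8 weeks old, 25−35 g, given 30 mg/kg i.p. in 5% DMSO/15% Solutol HS 15/10% EtOH/65% water; killed 3 h post-dose. Cerebellum and cortex homogenized in acetonitrile (1:10 w:v) containing internal standard, then re-extracted. Plasma was taken by cardiac puncture into K-EDTA. Levels were measured by HPLC-MS (MRM, negative ionization) and interpolated from a calibration curve.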

The subject of the next data set is Mus musculus. Briefly: Reduction in […] in CF1 mouse at 30 mg/kg, ip measured 3 hrs post dose by sandwich ELISA. The format is functional, organism-based. Also on record: dose 30 mg/kg. (In general: An ELISA detects its analyte on a solid surface through an enzyme-linked reagent.)
Data set [1] can be described thus: Drug metabolism in human H4 cells lysates assessed as ester hydrolysis mediated formation of metabolites by HPLC-MS method. It counts as ADME, cell-based, Lysate. In a few lines: (§1)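 H4 whole-cell lysate was diluted to 1 mg/mL protein in 0.1 M phosphate buffer, pH 7.4. Parent and acid hydrolysis product were extracted with EtOAc with internal standard. Quantitation was by HPLC-MS MRM against a calibration curve; n = 2.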

Data set [2] deals with Serum. Briefly: Drug metabolism in mouse serum assessed as ester hydrolysis mediated formation of metabolites by HPLC-MS method. It counts as ADME, cell-free. The method, boiled down:
(§2)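 Compound (10 μL of 25 μg/mL) was incubated with 100 μL mouse serum at 37 °C for 0, 1, 2, 4, 8, 12 and 24 h. The reaction was quenched with EtOAc plus internal standard, shaken 5 min, centrifuged at 16000g, and the organic layer dried and taken up in MeOH. Parent and ester-hydrolysis acid were quantified by HPLC-MS MRM interpolation; n = 2.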

Data set [3] in a line: Permeability at 10 uM at pH 7.4 by PAMPA method. The format is ADME. The settings on record: read-out: permeability. The method, boiled down: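 Filters were coated with BBB-1 lipid, with brain sink buffer in the acceptor. Plates were incubated 4 h at room temperature, humidified. Absorbance was read at 250−350 nm and Pe calculated. Triplicate; mean ± SD.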
A short description of data set [4]: Permeability at 10 uM at pH 5.0 by PAMPA method. It counts as ADME. The settings on record: read-out: permeability.
A short description of data set [5]: Stability in human H4 cells lysates by HPLC-MS method. It counts as ADME, cell-based, Lysate. In a few lines:
as §1

The subject of data set [6] is Serum. Nature of the data set: Stability in mouse serum by HPLC-MS method. It counts as ADME, cell-free. In a few lines:
as §2

For data set [7], the target named is T1, Gamma-secretase (Homo sapiens) (UniProt Q96BI3+Q9NZ42+Q8WW43+P49768+Q92542+P49810). Nature of the data set: Inhibition of gamma secretase expressed in human H4 cells expressing BRI-C99 fusion protein assessed as C99 fragment accumulation fragment at 10 uM incubated for 16 hrs in by immunoblot. The format is cell-based. The method, boiled down:
(§3)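 H4 cells overexpressing Bri-C99 (400000/well) were kept in Opti-MEM with 1% serum and treated 16 h with test compound (10 μM), LY411575 (100 nM) or BACE1 inhibitor IV (1 μM). Cells were lysed in TBS/1% Triton X-100 and run on a 12% bis-tris gel. Blots were probed with CT-20 antibody for furin-generated C99 and read on an infrared imager.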
(In general: In western blotting, separated proteins are transferred to a membrane and probed.)

For a further data set, the system named is H4. Nature of the data set: Inhibition of Alpha secretase expressed in human H4 cells assessed as reduction in C83 levels at 10 uM incubated for 16 hrs by immunoblot. It counts as cell-based. The method, boiled down:
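H4 cells (3 × 10⁵/well) adhered 4−6 h in DMEM/10% FCS at 37 °C, then were switched to serum-free Ultraculture containing compound at 10 μM final for 16 h. Cells were lysed in NP40/deoxycholate buffer, and protein was equalized by BCA. Lysates were run on 10−20% tricine gels and immunoblotted with antibody to the APP C-terminal 20 residues (1:2000); C99 and C83 were imaged on an infrared system.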

Data set [8] has as its target T2, Beta-secretase 1 (Homo sapiens, UniProt P56817). Briefly: Inhibition of BACE1 expressed in human H4 cells assessed as reduction in CTF levels at 10 uM incubated for 16 hrs by immunoblot. It counts as cell-based.
Another data set has as its target T3, Cathepsin E (Homo sapiens, UniProt P14091).
T3 sequence (P14091 whole entry): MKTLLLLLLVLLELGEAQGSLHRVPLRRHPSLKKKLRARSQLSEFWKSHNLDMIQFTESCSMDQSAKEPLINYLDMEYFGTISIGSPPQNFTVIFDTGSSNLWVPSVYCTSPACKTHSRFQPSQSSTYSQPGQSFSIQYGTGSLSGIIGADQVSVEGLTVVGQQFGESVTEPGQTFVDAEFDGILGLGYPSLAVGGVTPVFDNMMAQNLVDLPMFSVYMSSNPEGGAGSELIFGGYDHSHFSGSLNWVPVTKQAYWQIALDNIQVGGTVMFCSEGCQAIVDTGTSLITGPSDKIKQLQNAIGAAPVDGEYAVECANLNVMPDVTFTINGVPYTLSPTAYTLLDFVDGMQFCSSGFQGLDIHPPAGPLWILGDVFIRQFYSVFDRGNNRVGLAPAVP
Nature of the data set: Inhibition of cathepsin E by fluorescence assay.

The target of the next data set is Cathepsin D (Homo sapiens, UniProt P07339). Briefly: Inhibition of cathepsin D by fluorescence assay.
Data set [9] deals with T2, Beta-secretase 1. Nature of the data set: Inhibition of BACE1 by fluorescence assay.
Data set [10] concerns the target T2, Beta-secretase 1. Briefly: Inhibition of BACE1 expressed in CHO 2B7 cells expressing wild type APP695 assessed as reduction in Abeta40/Abeta42 levels incubated for 16 hrs by sandwich ELISA. The format is cell-based.
The target in data set [11] is T2, Beta-secretase 1. The settings on record: H4, at 10 µM.
Data set [12] deals with T1, Gamma-secretase (Homo sapiens). Briefly: Inhibition of gamma secretase expressed in human H4 cells expressing BRI-C99 fusion protein assessed as C99 fragment accumulation fragment at 100 nM incubated for 16 hrs in by immunoblot. The format is cell-based. In a few lines: as §3
Data set [13] shares this target. Nature of the data set: Inhibition of gamma secretase expressed in human H4 cells assessed as reduction in C83 levels at 10 uM incubated for 16 hrs by immunoblot. The format is cell-based.
The target is the same in data set [14]. Briefly: Inhibition of gamma secretase expressed in human H4 cells assessed as reduction in CTF levels at 10 uM incubated for 16 hrs by immunoblot. The format is cell-based.

Sequence of Cathepsin D (P07339 65-162 limits assumed): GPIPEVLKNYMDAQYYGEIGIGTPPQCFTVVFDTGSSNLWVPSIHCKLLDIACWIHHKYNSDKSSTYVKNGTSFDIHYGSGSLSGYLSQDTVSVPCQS
Sequence of Cathepsin D (P07339 169-412 limits assumed): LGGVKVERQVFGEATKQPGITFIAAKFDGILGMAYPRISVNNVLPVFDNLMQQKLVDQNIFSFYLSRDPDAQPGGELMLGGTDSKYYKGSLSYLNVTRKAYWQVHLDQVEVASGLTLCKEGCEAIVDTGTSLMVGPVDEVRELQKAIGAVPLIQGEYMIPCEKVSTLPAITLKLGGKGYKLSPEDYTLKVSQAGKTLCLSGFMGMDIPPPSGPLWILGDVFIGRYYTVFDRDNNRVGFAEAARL
T2 sequence (P56817 whole entry): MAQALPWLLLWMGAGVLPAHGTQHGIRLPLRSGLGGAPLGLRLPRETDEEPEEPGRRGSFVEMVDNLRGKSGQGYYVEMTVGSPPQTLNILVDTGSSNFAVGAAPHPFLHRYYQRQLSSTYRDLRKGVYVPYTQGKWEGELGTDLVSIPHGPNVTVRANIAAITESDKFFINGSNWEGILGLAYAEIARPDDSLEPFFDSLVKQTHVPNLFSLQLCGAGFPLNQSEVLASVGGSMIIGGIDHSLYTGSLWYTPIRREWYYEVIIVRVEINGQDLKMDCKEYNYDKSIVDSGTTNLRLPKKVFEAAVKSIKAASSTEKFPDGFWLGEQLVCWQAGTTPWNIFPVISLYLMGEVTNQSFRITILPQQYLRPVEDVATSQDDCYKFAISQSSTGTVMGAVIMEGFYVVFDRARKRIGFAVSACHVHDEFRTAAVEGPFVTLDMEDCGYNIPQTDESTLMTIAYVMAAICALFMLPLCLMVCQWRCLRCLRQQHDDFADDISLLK

In the case of `COC(=O)[C@@H]1CCCN1C(=O)[C@@H](Cc1ccccc1)N(C)C(=O)[C@H](C)NC(=O)[C@H](CC(C)C)NC(=O)C[C@H](O)[C@H](Cc1ccccc1)NC(=O)c1cc(NS(C)(=O)=O)cc(C(=O)N[C@H](C)c2ccccc2)c1`, the Ratio in the data set on Nucleic Acid came to 3. The compound also yielded a Drug uptake in the data set with Brain of 2.5%. In addition, the result in the data set with Mus musculus was inactive. The Drug metabolism result (in data set [1]; in the data set on Serum [2]) was “Active” throughout. The Papp at 10 µM in [3] came out at 8.58 ×10⁻⁶ cm/s; in [4], 10.7 ×10⁻⁶ cm/s. Moreover, the Stability result (in [5]; in the data set with Serum [6]) was “Stable” each time. Moreover, the inhibition result (in [7]; in the data set on H4) was “inactive” in each case. Moreover, the inhibition result at Beta-secretase 1 [8] and on Beta-secretase 1 [11] was “Active” each time. In addition, the half-maximal inhibitory concentration (IC50) (usually the concentration that inhibits the measured activity by half) against Cathepsin E was determined as 210 nM; at Cathepsin D, 11.3 nM; at Beta-secretase 1 [9], 128 nM; at Beta-secretase 1 [10] it was 100 nM.

Regarding `COC(=O)[C@@H]1CCCN1C(=O)[C@@H](Cc1ccccc1)N(C)C(=O)[C@H](C)NC(=O)[C@H](CC(C)C)NC(=O)C[C@H](O)[C@H](Cc1ccccc1)NC(=O)[C@H](CCC(N)=O)N(C)C(=O)[C@@H](N)C(C)C`, the inhibition entry (in data set [7]; in the data set on H4) was “inactive” each time. Besides, the IC50 against Cathepsin E came to 58.2 nM; on Cathepsin D it was 17.3 nM.

On to `COc1cccc(CNC[C@@H](O)[C@H](Cc2ccccc2)NC(=O)c2cc(C(=O)N[C@H](C)c3ccccc3)cc(N(C)S(C)(=O)=O)c2)c1`, for which, in the data set with Brain, the Drug uptake stood at 10%.

Consider `COC(=O)[C@@H]1CCCN1C(=O)[C@@H](Cc1ccccc1)N(C)C(=O)[C@H](C)NC(=O)[C@H](CC(C)C)NC(=O)C[C@H](O)[C@H](Cc1ccccc1)NC(=O)c1cc(C(=O)N[C@H](C)c2ccccc2)cc(N(C)S(C)(=O)=O)c1`, for which the Ratio in the data set on Nucleic Acid is 20. This compound also gave a Drug uptake in the data set on Brain of 5.8%. Also, the outcome in the data set on Mus musculus was Active. Further, the Drug metabolism entry (in data set [1]; in the data set on Serum [2]) was “Active” in each case. Also, the Stability entry (in data set [5]; in the data set on Serum [6]) was “Stable” each time. Also, the inhibition entry (in data set [7]; in the data set on H4) was “inactive” throughout. In addition, the inhibition result at Beta-secretase 1 [8] and on Beta-secretase 1 [11] was “Active” in each case. In addition, the results for the IC50 against Cathepsin E, at Cathepsin D and on Beta-secretase 1 [10] were 36.4 nM, 5.84 nM and 10 nM, respectively.

Regarding `CC(C)C[C@H](NC(=O)C[C@H](O)[C@H](Cc1ccccc1)NC(=O)[C@H](CCC(N)=O)N(C)C(=O)[C@@H](NC(=O)[C@H](C)O)C(C)C)C(=O)N[C@@H](C)C(=O)N(C)[C@H](Cc1ccccc1)C(=O)O` (H-[Lac]V[NMeQ][Ahppa(3S,4S)]LA[dNMeF]-OH), the results for the IC50 at Cathepsin E, at Cathepsin D and against Beta-secretase 1 [9] were 20.8 nM, 54.1 nM and 73 nM, respectively. In addition, the inhibition entry at Beta-secretase 1 [11] is “Active”.

For the compound `C[C@H](NC(=O)[C@@H](O)c1cc(F)cc(F)c1)C(=O)N[C@@H]1C(=O)N(C)c2ccccc2-c2ccccc21`, the inhibition result in data set [12], in data set [13] and in data set [14] was “Active” each time.
